{"data": "Published values pooled from the literature", "CYP3A4": "Cytochrome P450 3A4 (CYP3A4, Homo sapiens, UniProt P08684)", "CYP1A2": "Cytochrome P450 1A2 (CYP1A2, Homo sapiens, UniProt P05177)", "SLCO1B1": "Solute carrier organic anion transporter family member 1B1 (SLCO1B1, Homo sapiens, UniProt Q9Y6L6)"}
{"SMILES": "CC(C)(C)OC(=O)N[C@H](CSCCC(=O)NCc1cccnc1)Cc1ccccc1", "target": "CYP3A4", "assay": "thermal stability", "endpoint": "ΔTm", "result": "-1 °C"}
{"SMILES": "COC(=O)C1CCN(C(=O)c2cccc(NCc3cnc4nc(N)nc(N)c4n3)c2)CC1", "target": "CYP3A4", "assay": "enzyme activity, inhibitor, luciferase", "conditions": "10 µM", "endpoint": "inhibition", "result": "-19.5%"}
{"SMILES": "O=C(Nc1c2c(cc3c1CCC3)CCC2)NS(=O)(=O)/C=C/c1nccs1", "target": "CYP1A2", "assay": "enzyme activity, inhibitor", "system": "human, liver microsomes", "conditions": "2 µM, pH 7.4", "endpoint": "inhibition", "result": "14.6%"}
{"SMILES": "C=CC(=O)Nc1cc(Nc2nccc(Nc3cc(Cl)c(F)cc3C(C)(C)O)n2)c(OC)cc1N1CC[C@@H](N(C)C)C1", "target": "CYP3A4", "assay": "enzyme activity, inhibitor", "system": "human, liver microsomes", "endpoint": "IC50", "result": "18.2 µM"}
{"SMILES": "Nc1ccc(S(=O)(=O)Nc2ccnn2-c2ccccc2)cc1", "target": "CYP1A2", "assay": "enzyme activity, inhibitor", "system": "human, liver microsomes", "conditions": "10 µM", "endpoint": "inhibition", "result": "-9%"}
{"SMILES": "C[C@H]1C[C@H]2[C@@H]3CCC4=CC(=O)C=C[C@]4(C)[C@@]3(Cl)[C@@H](O)C[C@]2(C)[C@@]1(O)C(=O)CO", "target": "SLCO1B1", "assay": "transporter uptake, inhibitor", "endpoint": "IC50", "result": "6.7 µM"}
{"SMILES": "CCCOC(=O)C1CCN(C(=O)c2ccc(N(C)Cc3cnc4nc(N)nc(N)c4n3)cc2)CC1", "target": "CYP3A4", "assay": "enzyme activity, inhibitor, luciferase", "conditions": "10 µM", "endpoint": "inhibition", "result": "-10.1%"}
{"SMILES": "CN(C(=O)n1cnc(-c2ccc[n+]([O-])c2)c1)C1CCCCC1", "target": "SLCO1B1", "assay": "transporter uptake, inhibitor", "system": "HEK293", "conditions": "10 µg/mL", "endpoint": "inhibition", "result": "~20%"}
{"SMILES": "CC(C)(C)OC(=O)NCCCCCC(=O)NCc1cccnc1", "target": "CYP3A4", "assay": "thermal stability", "endpoint": "ΔTm", "result": "-0.2 °C"}
{"SMILES": "NC(=O)C1CCN(C(=O)c2ccc(NCc3cnc4nc(N)nc(N)c4n3)cc2)CC1", "target": "CYP3A4", "assay": "enzyme activity, inhibitor, luciferase", "conditions": "10 µM", "endpoint": "inhibition", "result": "-4.54%"}
{"SMILES": "CN(CCC(=O)O)C(=O)c1ccc2c(c1)CC[C@@H]1[C@@H]2CC[C@]2(C)C(c3cncc(F)c3)=CC[C@@H]12", "target": "SLCO1B1", "assay": "transporter uptake, inhibitor", "endpoint": "IC50", "result": "3.1 µM"}
